IC50 data for two molecules are collected here from BindingDB's records for doi:10.1016/j.bmc.2010.05.001 (St. Jude Children'S Research Hospital, 2011).

The target of test [1] is T1, Zinc finger protein GLI1 (Homo sapiens, UniProt P08151).
T1 sequence (P08151 whole entry): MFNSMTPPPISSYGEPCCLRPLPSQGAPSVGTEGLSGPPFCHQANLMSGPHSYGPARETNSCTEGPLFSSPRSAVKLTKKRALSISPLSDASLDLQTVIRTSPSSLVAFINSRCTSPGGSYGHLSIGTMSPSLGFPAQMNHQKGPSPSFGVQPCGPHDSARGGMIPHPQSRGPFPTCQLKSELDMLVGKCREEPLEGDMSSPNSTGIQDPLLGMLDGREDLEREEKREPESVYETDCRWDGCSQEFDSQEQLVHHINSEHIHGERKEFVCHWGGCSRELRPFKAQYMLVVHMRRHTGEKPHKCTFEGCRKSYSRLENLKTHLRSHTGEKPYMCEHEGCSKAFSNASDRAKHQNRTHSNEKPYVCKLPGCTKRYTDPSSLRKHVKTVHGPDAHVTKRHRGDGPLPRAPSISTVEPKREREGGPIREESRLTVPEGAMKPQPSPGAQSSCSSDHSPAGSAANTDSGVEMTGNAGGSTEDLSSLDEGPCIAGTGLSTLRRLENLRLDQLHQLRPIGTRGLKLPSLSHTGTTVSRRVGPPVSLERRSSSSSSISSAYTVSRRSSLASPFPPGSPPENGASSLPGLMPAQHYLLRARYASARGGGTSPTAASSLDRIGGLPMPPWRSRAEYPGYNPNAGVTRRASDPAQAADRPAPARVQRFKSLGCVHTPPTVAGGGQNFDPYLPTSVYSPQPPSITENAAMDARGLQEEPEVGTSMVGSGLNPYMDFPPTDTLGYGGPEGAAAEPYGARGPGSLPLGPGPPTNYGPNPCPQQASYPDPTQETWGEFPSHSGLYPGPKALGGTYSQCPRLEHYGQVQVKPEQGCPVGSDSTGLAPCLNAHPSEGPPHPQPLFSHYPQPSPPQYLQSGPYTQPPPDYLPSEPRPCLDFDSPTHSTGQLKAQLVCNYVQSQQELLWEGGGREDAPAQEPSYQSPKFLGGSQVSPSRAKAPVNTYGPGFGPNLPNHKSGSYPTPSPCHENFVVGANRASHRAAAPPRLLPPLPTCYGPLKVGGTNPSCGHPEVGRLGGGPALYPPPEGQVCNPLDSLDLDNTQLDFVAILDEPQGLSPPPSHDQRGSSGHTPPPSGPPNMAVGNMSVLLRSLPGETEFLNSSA
In words: Inhibition of human Gli1 expressed in mouse C3H10T1/2 cells assessed as inhibition of transcriptional activity after 24 hrs by luciferase reporter gene assay. Summed up: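 C3H10T1/2 cells transiently transfected overnight with GliLuc-BS, pRL-TK Renilla control and human Gli1 (or mouse Gli2 for Gli2 lines), 250 ng/mL each for the Gli plasmids. Firefly/Renilla dual-luciferase ratio normalized to DMSO, triplicates. Dose–response IC50 from curve fitting.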
On the technique in general: A reporter such as luciferase makes a cellular process visible.

The target in test [2] is T1, Zinc finger protein GLI1. In words: Inhibition of human Gli1-mediated transcriptional activity in human Rh30 cells after 24 hrs by luciferase reporter gene assay. Put shortly: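 Rh30 cells without Gli1 transfection, transfected overnight with GliLuc-BS (500 ng/mL) and pRL-CMV (2.5 ng/mL), then replated in 96-well plates. Compound given in RPMI-1640/10% FBS for 24 h at 37 °C. Firefly luminescence divided by Renilla and normalized to DMSO-treated cells (0% inhibition), triplicates.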

As to `CCCN(C(=O)C(C)c1cccc(C(=O)c2ccccc2)c1)c1ccc2[nH]ccc2c1` (configuration not stated) [2-(3-Benzoylphenyl)-N-(1H-indol-5-yl)-N-propylpropanamide], the IC50 (as a rule, the midpoint of a concentration-inhibition curve) in test [1] worked out at 1.6 µM.

For `CN(C)c1ccccc1CN1CCCN(Cc2ccccc2N(C)C)C1c1ccncc1` [2-((3-(2-(dimethylamino)benzyl)-2-(pyridin-4-yl)-tetrahydropyrimidin-1(2H)-yl)methyl)-N,N-dimethylbenzenamine], half-maximal inhibition in test [2] (IC50) was put at 40 µM.
